Experimental data pooled from the literature.
Cell line: UACC-62
Effect on: cell growth or viability

| Compound | method | tested at | time | quantity | value |
| --- | --- | --- | --- | --- | --- |
| COc1ccc(C(=O)/C=C/c2cccnc2)cc1S(N)(=O)=O | SRB | – | 48 h | GI50 | 12.9 µM |
| COc1ccc(-c2ccc(-c3ccc(C(=N)N)nc3)s2)cc1 | SRB | – | – | GI50 | 1.81 µM |
| COc1cccc(Oc2ccccc2NC(=O)CNC(=O)c2cccc3ccccc23)c1 | SRB | – | 48 h | GI50 | 0.209 µM |
| O=C1NC(=NCc2cccs2)S/C1=C\c1ccc2ncccc2c1 | – | – | – | IC50 | > 10 µM |
| COc1ccc(C(=O)/C=C/c2cccc3ccccc23)cc1S(N)(=O)=O | SRB | 10 µM | – | inhibition | 158% |
| O=C1NCCc2[nH]c(-c3ccncc3)cc21 | – | – | – | IC50 | 6.12 µM |
| COc1cc(-c2ccc(-c3ccc(C(=N)N)nc3)s2)cc(OC)c1OC | SRB | – | – | GI50 | 1.73 µM |
| Cc1cc(C)n(C(=S)[S][Au][PH](CCCCCC[PH]([Au][S]C(=S)n2nc(C)cc2C)(c2ccccc2)c2ccccc2)(c2ccccc2)c2ccccc2)n1 | – | – | – | GI50 | 0.25 µM |
